Results: ChEMBL document CHEMBL5550192, “Discovery of first-in-class PROTACs targeting maternal embryonic leucine zipper kinase (MELK) for the treatment of Burkitt lymphoma” (RSC Med Chem, 2024)
Each block holds one compound with its values, some of them ahead of it. Calls of active or inactive are those of the source. No cut-off for these calls is given here.

How the values were obtained:
[1] = target: T1, Protein cereblon/Maternal embryonic leucine zipper kinase (Homo sapiens, UniProt Q14680+Q96SW2); assay: PROTAC activity at CRBN/MELK in human Ramos cells assessed as induction of MELK degradation by immunoblot analysis; type: cell-based
Summary of the method: (§1)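 Ramos cells in 12-well plates (1 mL medium) treated with compound at various concentrations. Lysed in 2X SDS sample buffer and boiled 15 min. Proteins resolved on 10% SDS-PAGE and transferred to PVDF. Probed with MELK, mTOR or p-mTOR antibodies, with β-actin/β-tubulin as loading controls. ECL detection, band densitometry, DC50 from nonlinear regression.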
Target sequence in this assay (Q14680 whole entry): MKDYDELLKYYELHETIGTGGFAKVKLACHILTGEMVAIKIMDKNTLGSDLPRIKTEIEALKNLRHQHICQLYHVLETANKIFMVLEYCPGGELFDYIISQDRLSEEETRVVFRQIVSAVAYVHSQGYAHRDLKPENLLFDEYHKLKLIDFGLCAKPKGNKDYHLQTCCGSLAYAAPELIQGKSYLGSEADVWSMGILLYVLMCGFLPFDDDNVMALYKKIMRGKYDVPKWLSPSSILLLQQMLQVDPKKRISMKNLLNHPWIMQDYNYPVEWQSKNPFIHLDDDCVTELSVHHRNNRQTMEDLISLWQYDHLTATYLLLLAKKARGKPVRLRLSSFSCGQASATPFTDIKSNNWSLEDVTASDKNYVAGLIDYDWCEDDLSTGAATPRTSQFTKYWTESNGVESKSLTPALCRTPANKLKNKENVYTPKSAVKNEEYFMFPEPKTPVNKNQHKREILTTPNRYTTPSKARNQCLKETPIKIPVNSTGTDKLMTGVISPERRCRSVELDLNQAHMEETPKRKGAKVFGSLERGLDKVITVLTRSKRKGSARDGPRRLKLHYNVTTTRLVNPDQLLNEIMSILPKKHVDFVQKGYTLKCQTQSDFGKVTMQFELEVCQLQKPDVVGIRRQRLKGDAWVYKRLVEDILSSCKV
Target sequence in this assay (Q96SW2 whole entry): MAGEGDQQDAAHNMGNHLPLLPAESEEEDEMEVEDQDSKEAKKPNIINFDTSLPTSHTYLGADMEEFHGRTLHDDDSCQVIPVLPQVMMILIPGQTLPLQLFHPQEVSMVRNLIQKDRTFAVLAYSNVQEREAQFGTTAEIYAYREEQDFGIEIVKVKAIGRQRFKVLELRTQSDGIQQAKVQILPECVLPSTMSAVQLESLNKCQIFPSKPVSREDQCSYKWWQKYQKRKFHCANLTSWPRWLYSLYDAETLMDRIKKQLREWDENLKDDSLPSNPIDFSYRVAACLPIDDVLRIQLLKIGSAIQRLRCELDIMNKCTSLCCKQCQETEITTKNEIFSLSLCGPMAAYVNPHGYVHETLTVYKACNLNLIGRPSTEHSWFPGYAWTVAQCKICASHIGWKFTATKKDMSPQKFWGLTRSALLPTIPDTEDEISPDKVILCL

[2] = target: T1, Protein cereblon/Maternal embryonic leucine zipper kinase; assay: PROTAC activity at CRBN/MELK in human Ramos cells assessed as residual activity at 5 uM measured after 48 hrs by immunoblot analysis relative to control; type: cell-based
Target sequence in this assay (Q14680 whole entry, looked up): as the sequence (Q14680 whole entry) above
Target sequence in this assay (Q96SW2 whole entry, looked up): as the sequence (Q96SW2 whole entry) above

[3] = target: T1, Protein cereblon/Maternal embryonic leucine zipper kinase; assay: PROTAC activity at CRBN/MELK in human Ramos cells assessed as induction of MELK degradation by immunoblot analysis relative to control; type: cell-based; summary of the method: as §1
Target sequence in this assay (Q14680 whole entry, looked up): as the sequence (Q14680 whole entry) above
Target sequence in this assay (Q96SW2 whole entry, looked up): as the sequence (Q96SW2 whole entry) above

[4] = test system: Ramos; assay: Induction of apoptosis in human Ramos cells assessed as late apoptotic cells at 20 uM measured after 24 hrs by Annexin V-FITC and propidium iodide staining based flow cytometry analysis (reference value: 5.05%); type: functional
Summary of the method: (§2)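 Ramos cells, 1×10^6 per well in 6-well plates, treated with compound or DMSO for 24 h. Washed in cold PBS, resuspended in Annexin V binding buffer, stained with Annexin V-FITC and propidium iodide. Populations quantified by flow cytometry.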

[5] = test system: Ramos; assay: Induction of apoptosis in human Ramos cells assessed as viable cells at 20 uM measured after 24 hrs by Annexin V-FITC and propidium iodide staining based flow cytometry analysis (reference value: 84.9%); type: functional; settings: read-out: Activity; summary of the method: as §2
[6] = test system: Ramos; assay: Induction of cell cycle arrest in human Ramos cells assessed as accumulation of cells at G2/M phase at 10 uM measured after 24 hrs by propidium iodide staining based flow cytometry analysis; type: functional
Summary of the method: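 Ramos cells exposed to compound or DMSO for 24 h, washed in cold PBS and fixed overnight in 70% ethanol. Stained with propidium iodide for 30 min at 37°C in the dark. Cell-cycle phase distribution determined by flow cytometry.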

[7] = test system: Ramos; assay: Induction of apoptosis in human Ramos cells assessed as necrotic cells at 20 uM measured after 24 hrs by Annexin V-FITC and propidium iodide staining based flow cytometry analysis (reference value: 0.34%); type: functional; summary of the method: as §2
[8] = test system: Ramos; assay: Cytotoxicity against human Ramos cells assessed as inhibition of cell growth measured after 72 to 96 hrs by CCK-8 method; type: functional, cell-based
Summary of the method: (§3)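 Ramos grown in RPMI 1640 with 10% FBS, 1% pen-strep, 1% NEAA and 50 μM 2-mercaptoethanol at 37°C, 5% CO₂. Plated at 3000 cells/well with compound diluted in medium from DMSO stock. Incubated 72–96 h, then CCK-8 added for 4 h. Absorbance read at 450 nm, normalized to DMSO-treated cells. EC50 from nonlinear regression.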

[9] = test system: DOHH-2; assay: Upregulation of MELK mRNA level in human DOHH-2 cells at 20 uM incubated for 24 hrs by qPCR analysis; type: functional, cell-based
[10] = test system: HUVEC; assay: Cytotoxicity against human HUVEC cells at 4 uM measured after 24 hrs by tube formation assay; type: toxicity, cell-based
Summary of the method: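 HUVEC, 3×10^4 cells/well, seeded on Matrigel-coated wells (Matrigel set 4 h at 37°C) in medium containing compound. Tubes imaged by optical microscopy and quantified by image analysis. Three independent experiments.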

[11] = target: T1, Protein cereblon/Maternal embryonic leucine zipper kinase; assay: PROTAC activity at CRBN/MELK in human Ramos cells assessed as degradation of MELK by measuring half life at 20 uM measured for 48 hrs by Western blot analysis; type: cell-based
Target sequence in this assay (Q14680 whole entry, looked up): as the sequence (Q14680 whole entry) above
Target sequence in this assay (Q96SW2 whole entry, looked up): as the sequence (Q96SW2 whole entry) above

[12] = target: T1, Protein cereblon/Maternal embryonic leucine zipper kinase; assay: PROTAC activity at CRBN/MELK in human Ramos cells assessed as degradation of MELK at 20 uM pretreated with MLN4924 followed by compound addition and measured after 24 hrs by immunoblot analysis; type: cell-based
Target sequence in this assay (Q14680 whole entry, looked up): as the sequence (Q14680 whole entry) above
Target sequence in this assay (Q96SW2 whole entry, looked up): as the sequence (Q96SW2 whole entry) above

[13] = target: T1, Protein cereblon/Maternal embryonic leucine zipper kinase; assay: PROTAC activity at CRBN/MELK in human Ramos cells assessed as degradation of MELK at 20 uM pretreated with MG132 followed by compound addition and measured after 24 hrs by immunoblot analysis; type: cell-based
Target sequence in this assay (Q14680 whole entry, looked up): as the sequence (Q14680 whole entry) above
Target sequence in this assay (Q96SW2 whole entry, looked up): as the sequence (Q96SW2 whole entry) above

[14] = test system: Ramos; assay: Induction of apoptosis in human Ramos cells at 20 uM measured after 24 hrs by calcein-AM/propidium iodide staining based fluorescence microscopic analysis; type: functional, cell-based
Summary of the method: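 Ramos cells, 2×10^5 per well in 12-well plates, exposed to compound or DMSO for 24 h. Washed in cold PBS, then stained with calcein-AM/propidium iodide working solution for 30 min at 37°C in the dark. Examined by fluorescence microscopy.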

[15] = test system: Ramos; assay: Induction of apoptosis in human Ramos cells assessed as early apoptotic cells at 20 uM measured after 24 hrs by Annexin V-FITC and propidium iodide staining based flow cytometry analysis (reference value: 9.69%); type: functional; summary of the method: as §2
[16] = Selectivity ratio of CC50 for human MDA-MB-231 cells to IC50 for human Ramos cells
[17] = test system: MDA-MB-231; assay: Cytotoxicity against human MDA-MB-231 cells assessed as inhibition of cell growth measured after 72 to 96 hrs by CCK-8 method; type: functional; settings: time 72-96 hrs
Summary of the method: as §3, with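 “MDA-MB-231” for “Ramos”, “DMEM” for “RPMI 1640”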

[18] = target: T1, Protein cereblon/Maternal embryonic leucine zipper kinase; assay: PROTAC activity at CRBN/MELK in human Ramos cells assessed as inhibition of mTOR phosphorylation measured after 24 hrs Western blot analysis; type: cell-based; summary of the method: as §1
Target sequence in this assay (Q14680 whole entry): as the sequence (Q14680 whole entry) above
Target sequence in this assay (Q96SW2 whole entry): as the sequence (Q96SW2 whole entry) above

[19] = test system: Ramos; assay: Upregulation of MELK mRNA level in human Ramos cells at 20 uM incubated for 24 hrs by qPCR analysis; type: functional, cell-based
Summary of the method: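 Ramos cells in 6-well plates exposed to 20 μM compound or DMSO for 24 h. MELK mRNA measured by qPCR with MELK-specific primers. Relative expression by the 2^-ΔΔCt method, normalized to 18S mRNA (actin also stated as internal control). Run in triplicate.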

[20] = target: T1, Protein cereblon/Maternal embryonic leucine zipper kinase; assay: PROTAC activity at CRBN/MELK in human Ramos cells assessed as inhibition of mTOR phosphorylation at upto 64 uM measured after 24 hrs Western blot analysis; type: cell-based; summary of the method: as §1
Target sequence in this assay (Q14680 whole entry, looked up): as the sequence (Q14680 whole entry) above
Target sequence in this assay (Q96SW2 whole entry, looked up): as the sequence (Q96SW2 whole entry) above

DC50 [1]: < 5 µM | Activity [2]: 49.3%
Compound: CC(C)COc1cnccc1-c1cnn(-c2ccc(N3CCN(Cc4cn(CCOCCNc5ccc6c(c5)C(=O)N(C5CCC(=O)NC5=O)C6=O)nn4)CC3)cc2)c1 (centres undefined)

DC50 [1]: < 5 µM | Activity [2]: 49.6%
Compound: CC(C)COc1cnccc1-c1cnn(-c2ccc(N3CCN(Cc4cn(CCOCCOCCOCCNc5ccc6c(c5)C(=O)N(C5CCC(=O)NC5=O)C6=O)nn4)CC3)cc2)c1 (centres undefined)

DC50 [1]: < 5 µM | Activity [2]: 42.7%
Compound: CC(C)COc1cnccc1-c1cnn(-c2ccc(N3CCN(Cc4cn(CCOCCOCCOCCOCCNc5ccc6c(c5)C(=O)N(C5CCC(=O)NC5=O)C6=O)nn4)CC3)cc2)c1 (centres undefined)

Emax [3]: 91.6% | DC50 [1]: 2.1 µM | Activity [2]: 14.3% | T1/2 [11]: < 3 h | Activity [12]: inactive | Activity [13]: inactive | EC50 [18]: 2.3 µM | Activity [20]: Active
Compound: CC(C)COc1cnccc1-c1cnn(-c2ccc(N3CCN(Cc4cn(CCOCCOCCNc5ccc6c(c5)C(=O)N(C5CCC(=O)NC5=O)C6=O)nn4)CC3)cc2)c1 (centres undefined)
Activity [4]: 12.8% | viability at 20 µM [5]: 44.9% | Activity [6]: Active | Activity [7]: 0.25% | EC50 [8]: 1.8 µM | Activity [9]: Active | Activity [10]: Non-Toxic | Activity [14]: Active | Activity [15]: 42.1% | Ratio CC50/IC50 [16]: 7.6 | CC50 [17]: 13.8 µM | Activity [19]: Active

DC50 [1]: < 5 µM | Activity [2]: 37.7%
Compound: CC(C)COc1cnccc1-c1cnn(-c2ccc(N3CCN(Cc4cn(CCCCCCCNc5ccc6c(c5)C(=O)N(C5CCC(=O)NC5=O)C6=O)nn4)CC3)cc2)c1 (centres undefined)

Compound: COc1cc(-c2cn[nH]c2)ccc1C(=O)Nc1ccc2c(c1)CCNCC2
IC50 [8]: 9.1 µM | Ratio CC50/IC50 [16]: 0.9 | CC50 [17]: 7.9 µM

Compound: CN1CCN(c2ccc(-n3cc(-c4ccncc4OCC4CCNCC4)cn3)cc2)CC1
IC50 [8]: 3.4 µM | Ratio CC50/IC50 [16]: 0.7 | CC50 [17]: 2.3 µM
